Test [1] deals with MDA-MB-231. The experiment in a line: Induction of apoptosis in human MDA-MB-231 cells assessed as viable cells at 2 uM incubated for 24 hrs by annexin V-FITC and PI staining based flow cytometry analysis (reference value: 93.37 %). It is filed as functional. Conditions: read-out: Activity. On the technique in general: In flow cytometry, cells or beads pass a laser one at a time.

In test [2] the test system is MDA-MB-231. The experiment in a line: Induction of apoptosis in human MDA-MB-231 cells assessed as viable cells at 4 uM incubated for 24 hrs by annexin V-FITC and PI staining based flow cytometry analysis (reference value: 93.37 %). The format is functional. Particulars: read-out: Activity.
Test [3] deals with MDA-MB-231. The experiment in a line: Induction of apoptosis in human MDA-MB-231 cells assessed as necrotic cells at 2 uM incubated for 24 hrs by annexin V-FITC and PI staining based flow cytometry analysis (reference value: 0.23 %). The format is functional.
The test system of test [4] is MDA-MB-231. The experiment in a line: Antiproliferative activity against human MDA-MB-231 cells overexpressing STAT3 assessed as reduction in cell growth incubated for 48 hrs by CCK-8 assay. Conditions: MDA-MB-231, 48 h. It is filed as functional, cell-based. The method, boiled down: (§1)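 Cells seeded at 5000-7000/well and allowed to settle for 8 h at 37 °C, 5% CO2. Graded compound concentrations were then added in triplicate (DMSO <0.1%) for 48 h. Medium was replaced with 10% CCK-8 for 4 h (MDA-MB-231, MDA-MB-468) or 1 h (HepG2), and A450 was read. IC50 is mean ± SD of at least three independent experiments. HepG2 was grown in high-glucose DMEM with 10% FBS.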

The test system of test [5] is MDA-MB-231. As to the kind of experiment: Antitumor activity against human MDA-MB-231 cells xenografted in BALB/c mouse assessed as reduction in tumor growth at 10 mg/kg, ip administered once daily for 21 days and measured on day 21 relative to control. It is filed as functional. Particulars: MDA-MB-231, ip, 504 h, time 21 day, read-out: TGI. The method, boiled down:
(§2)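 Female BALB/c nude mice, 5 weeks old (16–18 g), were given 5×10^6 MDA-MB-231 cells subcutaneously. At ~50 mm³, mice were randomized to three groups (n=6): vehicle, 5 or 10 mg/kg i.p. daily for 21 days. Tumor volume (length×width²/2) was measured every 3 days and body weight recorded. Tumors were excised and weighed at the end. TGI derived versus control; mean ± SEM.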
On the technique in general: Xenograft models place foreign cells or tissue in a host animal.

Test [6] has as its system MDA-MB-231. As to the kind of experiment: Induction of cell cycle arrest in human MDA-MB-231 cells assessed as S phase accumulation at 4 uM incubated for 24 hrs by PI staining based flow cytometry analysis (reference value: 26.21 %). It is filed as functional.
Test [7] has as its system MDA-MB-231. As to the kind of experiment: Antitumor activity against human MDA-MB-231 cells xenografted in BALB/c mouse assessed reduction in tumor weight at 10 mg/kg, ip administered once daily for 21 days and measured on day 21 relative to control. It is filed as functional. Particulars: dose 10 mg/kg/day; time 21 day. Details: scale not given: the % may be the effect or the level left. The method, boiled down:
as §2

The target of test [8] is T1, Signal transducer and activator of transcription 3 (Homo sapiens, UniProt P40763). As to the kind of experiment: Inhibition of STAT3 in human MDA-MB-231 cells assessed as reduction in STAT3 Y705 phosphorylation in nucleus at 3 uM incubated for 24 hrs by immunofluorescence staining based fluorescence microscopy. The format is subcellular. The method, boiled down: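 MDA-MB-231 cells at 1×10^4 per dish, adhered overnight, then exposed to 3.0 µM for 24 h. Fixed in 4% paraformaldehyde and permeabilized with 0.5% Triton X-100. Blocked in 5% BSA for 1 h. Anti-p-STAT3 primary overnight at 4 °C, then Alexa Fluor 546 anti-rabbit for 1 h at RT. Hoechst nuclear stain; imaged by fluorescence microscopy.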
T1 sequence (P40763 whole entry): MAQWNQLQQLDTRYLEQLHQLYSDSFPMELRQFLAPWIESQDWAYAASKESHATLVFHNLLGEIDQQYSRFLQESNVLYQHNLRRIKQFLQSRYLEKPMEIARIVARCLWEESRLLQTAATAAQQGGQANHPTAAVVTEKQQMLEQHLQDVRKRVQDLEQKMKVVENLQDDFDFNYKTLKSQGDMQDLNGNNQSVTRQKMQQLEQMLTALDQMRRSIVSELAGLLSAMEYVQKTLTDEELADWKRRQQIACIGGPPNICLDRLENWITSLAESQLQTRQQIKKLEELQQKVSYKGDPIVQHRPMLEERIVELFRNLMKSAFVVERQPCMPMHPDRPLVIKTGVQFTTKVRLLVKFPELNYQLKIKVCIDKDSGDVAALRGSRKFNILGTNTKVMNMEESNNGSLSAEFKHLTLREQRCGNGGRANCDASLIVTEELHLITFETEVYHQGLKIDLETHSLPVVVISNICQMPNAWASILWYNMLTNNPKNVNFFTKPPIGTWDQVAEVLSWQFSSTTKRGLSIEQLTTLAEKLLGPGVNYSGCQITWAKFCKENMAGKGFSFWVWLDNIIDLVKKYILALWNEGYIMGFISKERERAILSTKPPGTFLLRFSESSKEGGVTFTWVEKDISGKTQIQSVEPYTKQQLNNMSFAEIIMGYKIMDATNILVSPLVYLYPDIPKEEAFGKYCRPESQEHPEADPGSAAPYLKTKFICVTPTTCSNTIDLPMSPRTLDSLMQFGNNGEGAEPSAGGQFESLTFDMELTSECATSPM

For another test, the system named is MDA-MB-468. As to the kind of experiment: Antiproliferative activity against human MDA-MB-468 cells overexpressing STAT3 assessed as reduction in cell growth incubated for 48 hrs by CCK-8 assay. The format is functional, cell-based. Particulars: MDA-MB-468, 48 h. The method, boiled down: as §1
(In general: Formazan colour is commonly taken as a measure of viable cells.)

In test [9] the test system is MDA-MB-231. The experiment in a line: Induction of apoptosis in human MDA-MB-231 cells assessed as early apoptotic cells at 1 uM incubated for 24 hrs by annexin V-FITC and PI staining based flow cytometry analysis (reference value: 2.69 %). It is filed as functional.
Test [10] deals with MDA-MB-231. As to the kind of experiment: Induction of cell cycle arrest in human MDA-MB-231 cells assessed as S phase accumulation at 1 uM incubated for 24 hrs by PI staining based flow cytometry analysis (reference value: 26.21 %). It is filed as functional.
In test [11] the test system is MDA-MB-231. The experiment in a line: Induction of apoptosis in human MDA-MB-231 cells assessed as late apoptotic cells at 4 uM incubated for 24 hrs by annexin V-FITC and PI staining based flow cytometry analysis (reference value: 3.72 %). It is filed as functional.
The target in test [12] is T1, Signal transducer and activator of transcription 3. As to the kind of experiment: Inhibition of STAT3 in human MDA-MB-231 cells assessed as reduction in c-myc expression incubated for 24 hrs by Western blot analysis. Conditions: dose 0.75-3 µM. The format is cell-based. The method, boiled down:
(§3)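 MDA-MB-231 cells treated with a range of concentrations for 24 h. RIPA lysates with PMSF, 40 µg protein/lane, on 10% SDS-PAGE, then PVDF. Blocked in 5% milk/TBST for 2 h. Primary antibodies to STAT3, p-STAT3(Y705), STAT1, p-STAT1(Y701), c-Myc and Cyclin D1 overnight at 4 °C; GAPDH as loading control. HRP secondary for 1 h; ECL detection.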

Test [13] has as its system MDA-MB-231. As to the kind of experiment: Induction of cell cycle arrest in human MDA-MB-231 cells assessed as G2/M phase accumulation at 2 uM incubated for 24 hrs by PI staining based flow cytometry analysis (reference value: 15.80 %). It is filed as functional.
Test [14] deals with MDA-MB-231. As to the kind of experiment: Antitumor activity against human MDA-MB-231 cells xenografted in BALB/c mouse assessed reduction in tumor weight at 5 mg/kg, ip administered once daily for 21 days and measured on day 21 relative to control. Conditions: MDA-MB-231, ip, 504 h, time 21 day. It is filed as functional. The method, boiled down: as §2
In test [15] the test system is MDA-MB-231. The experiment in a line: Induction of cell cycle arrest in human MDA-MB-231 cells assessed as G0/G1 phase accumulation at 2 uM incubated for 24 hrs by PI staining based flow cytometry analysis (reference value: 57.99 %). It is filed as functional.
The test system of test [16] is MDA-MB-231. As to the kind of experiment: Effect on STAT1 expression in human MDA-MB-231 cells at 0.75 to 3 uM incubated for 24 hrs by Western blot analysis. Conditions: dose 0.75-3 µM. It is filed as functional, cell-based. The method, boiled down: as §3
In test [17] the target is T1, Signal transducer and activator of transcription 3. As to the kind of experiment: Inhibition of STAT3 in human MDA-MB-231 cells assessed as reduction in Cyclin D1 expression incubated for 24 hrs by Western blot analysis. It is filed as cell-based. Conditions: dose 0.75-3 µM. The method, boiled down: as §3
The subject of test [18] is MDA-MB-231. The experiment in a line: Induction of cell cycle arrest in human MDA-MB-231 cells assessed as G2/M phase accumulation at 1 uM incubated for 24 hrs by PI staining based flow cytometry analysis (reference value: 15.80 %). The format is functional.
The subject of test [19] is MDA-MB-231. As to the kind of experiment: Induction of apoptosis in human MDA-MB-231 cells assessed as necrotic cells at 4 uM incubated for 24 hrs by annexin V-FITC and PI staining based flow cytometry analysis (reference value: 0.23 %). The format is functional.
Test [20] has as its system MDA-MB-231. The experiment in a line: Antitumor activity against human MDA-MB-231 cells xenografted in BALB/c mouse assessed as reduction in tumor growth at 5 mg/kg, ip administered once daily for 21 days and measured on day 21 relative to control. Conditions: MDA-MB-231, ip, 504 h, time 21 day, read-out: TGI. It is filed as functional. The method, boiled down:
as §2

Test [21] addresses T1, Signal transducer and activator of transcription 3. The experiment in a line: Inhibition of STAT3 in human MDA-MB-231 cells assessed as reduction in STAT3 Y705 phosphorylation incubated for 24 hrs by Western blot analysis. It is filed as cell-based. Conditions: dose 0.75-3 µM. The method, boiled down: as §3
For test [22], the system named is MDA-MB-231. As to the kind of experiment: Effect on STAT3 expression in human MDA-MB-231 cells at 0.75 to 3 uM incubated for 24 hrs by Western blot analysis. Particulars: dose 0.75-3 µM. The format is functional, cell-based. The method, boiled down:
as §3

Test [23] relates to MDA-MB-231. As to the kind of experiment: Induction of cell cycle arrest in human MDA-MB-231 cells assessed as G0/G1 phase accumulation at 4 uM incubated for 24 hrs by PI staining based flow cytometry analysis (reference value: 57.99 %). The format is functional.

SMILES strings stand for the structures. Calls of active or inactive are those of the source. No cut-off for these calls is given here.

Consider `COc1ccc(NC2=CC(=O)c3cc(C(C)=O)oc3C2=O)cc1`, for which the viability at 2 µM in the test with MDA-MB-231 [1] was determined as 82.2%. Also, the viability at 4 µM with MDA-MB-231 [2] stood at 67%. The Activity is reported as 0.38% in the test with MDA-MB-231 [3]; 57.09% with MDA-MB-231 [6]; 45.19% in the test with MDA-MB-231 [7]; 5.21% in the test with MDA-MB-231 [9]; 34.31% with MDA-MB-231 [10]; 22.03% with MDA-MB-231 [11]. Also, the Activity with MDA-MB-231 [13] stood at 13.3%; with MDA-MB-231 [15], 40.49%; in the test with MDA-MB-231 [18] it was 16.27%; with MDA-MB-231 [19], 0.77%; with MDA-MB-231 [23] it was 35.39%. The IC50 (as a rule, the concentration needed to halve the response being measured) in the test on MDA-MB-231 [4] was 670 nM; with MDA-MB-468 it was 770 nM. In addition, the inhibition in vivo at 10 mg/kg/day with MDA-MB-231 [5] is 54.6%. Moreover, the inhibition result in test [8] was “Active”. Further, the inhibition result in test [12], in test [17] and in test [21] was “Dose-dependent effect” throughout. The inhibition in vivo at 5 mg/kg/day worked out at 26% in the test with MDA-MB-231 [14] and 8.42% in the test with MDA-MB-231 [20]. In addition, the result with MDA-MB-231 [16] and in the test with MDA-MB-231 [22] was inactive.

(Values after ChEMBL document CHEMBL4765360, “Design, synthesis and biological evaluation of novel potent STAT3 inhibitors based on BBI608 for cancer therapy” (Eur J Med Chem, 2020).)
